TAAR1 antagonist – human TAAR1 antagonism; CHO RD-HGA16 TAAR1, Fluo-8 calcium fluorescence, antagonist; inhibition, % at 3 µM; 360,000 compounds, 1.5% hits; AID 624466;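 active = inhibition above a per-plate cutoff, the mean inhibition of test compounds on that plate plus 3 SD, cut at about 49% in these data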;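 also: 0% = DMSO plus EC80 beta-PEA response and 100% = DMSO alone without agonist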
Target sequence (Q96RJ0 whole entry, looked up): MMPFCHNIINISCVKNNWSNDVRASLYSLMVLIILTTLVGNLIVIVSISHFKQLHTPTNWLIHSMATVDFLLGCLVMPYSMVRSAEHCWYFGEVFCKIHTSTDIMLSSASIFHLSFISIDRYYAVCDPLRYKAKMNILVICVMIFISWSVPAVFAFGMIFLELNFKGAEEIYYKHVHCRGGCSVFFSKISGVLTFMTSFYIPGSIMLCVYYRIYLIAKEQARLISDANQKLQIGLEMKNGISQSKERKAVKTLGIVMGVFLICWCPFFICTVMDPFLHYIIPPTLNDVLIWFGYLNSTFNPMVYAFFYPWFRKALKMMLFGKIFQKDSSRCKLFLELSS
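Test system – hTAAR1-expressing CHO RD-HGA16 cells, Gα16-coupled · Reagent – β-PEA at EC80 concentration, post-compound challenge · Compound dosing – 3 µM, single point · Timing – 140 s kinetic read after compound, 140 s after agonist · Detection – Fluo-8 intracellular calcium dye fluorescence, real-time kinetic reads · Control set – DMSO and EC80 PEA controls · Repeats – n of 1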
OX1R antag-1 – blocks the human orexin 1 receptor. O43613. CHO/OX1R cells, Fluo-8 calcium fluorescence, orexin A. inhibition, % at 5 µM. 330,000 compounds, 0.43% hits;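 active = inhibition above its plate's threshold, mean inhibition of all tested compounds on the plate plus 3 SD, cut at about 37% in these data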;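 also: 0% = orexin A challenge wells and 100% = SB-334867-A antagonist wells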
OX1R antag-2 – blocks the human orexin 1 receptor. 330,000 compounds, 1.8% hits. inhibition, % at 6.6 µM. OX1R-expressing cells, FRET antagonist read-out. AID 485270. O43613; in the data active = inhibition mostly above about 38%, no sharp cut-off; inactive = mostly below about 40%;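 also: 0% = agonist challenge alone and 100% = reference antagonist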
TAAR1 ag – agonists of human TAAR1 | Q96RJ0 | CHO RD-HGA16 TAAR1, Fluo-8 calcium fluorescence; vehicle wells 0%, saturating PEA agonist 100% | activation, % at 3 µM | 360,000 compounds, 0.99% hits | AID 624467;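 active = activation above the mean activation of all test compounds in the run plus 3 SD, cut at about 38% in these data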
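Repeats: no replicates (n 1) | Material: CHO-derived RD-HGA16 cells with stable Gα16 and human TAAR1 | Technique: Kinetic Fluo-8 calcium fluorescence | Schedule: 17-24 h seeding, 75 min 37 °C dye, 30 min RT | Evaluation: % activation from peak over basal fluorescence ratio, DMSO-to-PEA scaled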
GPR7 antag – blocks human GPR7 receptor signaling; P48145; GPR7-expressing cells, fluorescence antagonist assay; inhibition, % at 4.4 µM; 290,000 compounds, 1.1% hits; AID 1861; in the data active = inhibition above about 16%, passing the limit was not always enough;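 also: cells stimulated with the agonist NPW; 0% = agonist with vehicle and 100% = vehicle without agonist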
Target sequence (P48145 whole entry, looked up): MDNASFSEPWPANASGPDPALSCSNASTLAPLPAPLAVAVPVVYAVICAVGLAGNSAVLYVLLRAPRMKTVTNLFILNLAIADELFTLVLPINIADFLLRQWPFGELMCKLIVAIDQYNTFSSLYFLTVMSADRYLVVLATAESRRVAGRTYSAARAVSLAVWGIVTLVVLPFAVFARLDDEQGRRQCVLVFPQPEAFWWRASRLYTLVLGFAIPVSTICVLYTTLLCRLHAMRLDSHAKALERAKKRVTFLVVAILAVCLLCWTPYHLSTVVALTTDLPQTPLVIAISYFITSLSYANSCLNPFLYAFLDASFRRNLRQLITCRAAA
CHO parental Ca – counter-screen for OX1R antagonists: effect in parental CHO cells; parental CHO-K1, ATP-induced calcium, Fluo-8 fluorescence; inhibition, % at 5.6 µM; 330,000 compounds, 0.63% hits; AID 463079;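 active = inhibition above that plate's mean sample inhibition plus 3 SD, cut at about 26% in these data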;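 also: 0% = ATP-challenged DMSO wells and 100% = DMSO wells without ATP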
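Assay system: parental CHO cells; Read-out basis: percent inhibition of ATP-evoked calcium rise, normalized to controls; Benchmarks: ATP and no-ATP DMSO wells; Compound dosing: single nominal dose of 5.6 µM per compound; Signal: Fluo-8 calcium dye fluorescence; Also added: ATP as calcium-mobilizing challenge; Repeats: singlicate.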
OX1R Fluo8 conf – OX1R (human) antagonism, confirmed | shares compounds with OX1R antag-1 | CHO/OX1R cells, orexin A calcium Fluo-8 fluorescence | inhibition, % at 5 µM | 1,100 compounds, 38% hits; in the data active = inhibition above about 29%;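 also: 0% = agonist challenge alone and 100% = reference antagonist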
CHO Ca counter – counter-screen for OX1R antagonists: effect in parental CHO cells; shares compounds with OX1R antag-1; parental CHO-K1, ATP-induced calcium, Fluo-8 fluorescence; inhibition, % at 5.6 µM; 1,100 compounds, 9.3% hits; AID 492965;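 active = inhibition above a per-plate limit, the mean inhibition of that plate's test compounds plus 3 SD, cut at about 25% in these data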;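 also: 0% = ATP challenge with DMSO and 100% = DMSO without ATP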
* = called active by the depositor. An excerpt weighted towards active compounds, which were near 4.5% of everything screened.

For CCOC(=O)[C@H]1[C@H]2COc3ccc(Br)cc3[C@@H]2N2C(=O)CN(Cc3ccc(F)cc3)C(=O)[C@@]12C the results were TAAR1 antagonist 22, OX1R antag-1 -50, OX1R antag-2 0, TAAR1 ag 11 and CHO parental Ca -17.
Screening COc1cc(NC(=O)CSc2nnnn2C2CCCC2)cc(OC)c1 returned TAAR1 antagonist 6, OX1R antag-1 -14, OX1R antag-2 5, TAAR1 ag 1, GPR7 antag 2 and CHO parental Ca -5.
Screening CC(C)OC(=O)CSc1nc2c(c(C3CC=CCC3)c1C#N)CCC2 (stereo unspecified) returned TAAR1 antagonist 21, OX1R antag-1 54*, OX1R antag-2 18, TAAR1 ag 3, GPR7 antag 4, CHO parental Ca 6, OX1R Fluo8 conf -11 and CHO Ca counter -3.
CSc1cc(C)c(OCC(=O)Nc2ccc(NC(C)=O)cc2)c(C)c1 was read as TAAR1 antagonist 9, OX1R antag-1 28, OX1R antag-2 34, TAAR1 ag 0, GPR7 antag 2, CHO parental Ca -9, OX1R Fluo8 conf 14 and CHO Ca counter -1.
For CCN(CC(=O)NCc1cccs1)CC(=O)Nc1c(Cl)ccc(C)c1Cl the results were TAAR1 antagonist 21, OX1R antag-1 -11, OX1R antag-2 6, TAAR1 ag 5 and CHO parental Ca -27.
Screening Cc1cc(Cl)ccc1NC(=S)NCc1ccc(Cl)cc1 returned TAAR1 antagonist 29, OX1R antag-1 28, OX1R antag-2 40, TAAR1 ag 16, GPR7 antag 10, CHO parental Ca 11, OX1R Fluo8 conf -4 and CHO Ca counter 5.
For CCN(c1ccccc1)S(=O)(=O)c1cc(C(=O)Nc2ccc(F)c(F)c2)ccc1F the results were TAAR1 antagonist 56*, OX1R antag-1 27, OX1R antag-2 37, TAAR1 ag 11, GPR7 antag -4, CHO parental Ca -2, OX1R Fluo8 conf 38* and CHO Ca counter 9.
Screening Cc1ccc(C)c(OCCC(=O)NNC(=O)c2ccccc2)c1 returned TAAR1 antagonist 4, OX1R antag-1 18, OX1R antag-2 14, TAAR1 ag 1, CHO parental Ca 8, OX1R Fluo8 conf -4 and CHO Ca counter -3.
`Cc1c(CC(=O)N2CCC(O)CC2)c(=O)oc2cc3c(cc12)CCC1(CCCCC1)O3` gave TAAR1 antagonist -4 and TAAR1 ag 3.
For CC1CCN(C(=S)Nc2ccc(SC(F)F)cc2)CC1 the results were TAAR1 antagonist -17, OX1R antag-1 -6, OX1R antag-2 2, TAAR1 ag 1, GPR7 antag 3 and CHO parental Ca 4.
O=C1NC(=O)/C(=C\c2ccc(Cl)cc2Cl)N1 was read as TAAR1 antagonist 2 and TAAR1 ag 2.
Cc1noc(C)c1C(=O)OCC(=O)c1cc(C)n(Cc2ccccc2Cl)c1C was read as TAAR1 antagonist 29, OX1R antag-1 49*, OX1R antag-2 24, TAAR1 ag 14, GPR7 antag 4, CHO parental Ca 23, OX1R Fluo8 conf 9 and CHO Ca counter 13.
`COc1ccccc1C(=O)COC(=O)c1ccc(N(C)C)cc1` gave TAAR1 antagonist 23, OX1R antag-1 30, OX1R antag-2 34, TAAR1 ag 8, GPR7 antag -11, CHO parental Ca 0, OX1R Fluo8 conf 9 and CHO Ca counter 19.
For COCCN(C(=O)COC(=O)CCS(=O)(=O)c1ccccc1)c1c(N)n(Cc2ccccc2)c(=O)[nH]c1=O the results were TAAR1 antagonist -2, OX1R antag-1 -7, OX1R antag-2 18, TAAR1 ag 0 and CHO parental Ca -3.
For C=CC[C@@H](CC(=O)N(CCO)Cc1ccccc1)C(=O)NCCOC(=O)[C@@H](CC=C)Cc1ccc(F)cc1 the results were TAAR1 antagonist -9, OX1R antag-1 -18, OX1R antag-2 12, TAAR1 ag 5 and CHO parental Ca -16.
Screening O=C(COc1ccc(Cl)cc1)Nc1cccc(S(=O)(=O)NCc2ccco2)c1 returned TAAR1 antagonist 26, OX1R antag-1 42, OX1R antag-2 21, TAAR1 ag 6, CHO parental Ca -19, OX1R Fluo8 conf 16 and CHO Ca counter -5.
Screening COC(=O)[C@@]12C[C@@H](CC(=O)NCc3ccc(C)o3)C(=O)N(Cc3ccccc3)C1=CCC(C)(C)C2 returned TAAR1 antagonist -15 and TAAR1 ag -2.
Screening Cc1ccc(NC(=O)N2CCC(C(=O)Nc3ccc(C)cc3C)CC2)cc1 returned TAAR1 antagonist 1, OX1R antag-1 -17, OX1R antag-2 11, TAAR1 ag 9, GPR7 antag -2 and CHO parental Ca -12.
`CCCCCCNC(=O)CC(c1ccccc1)c1cc(Br)ccc1O` (stereo unspecified) gave TAAR1 antagonist 35, OX1R antag-1 35, OX1R antag-2 53, TAAR1 ag 12, GPR7 antag -6, CHO parental Ca 17, OX1R Fluo8 conf -13 and CHO Ca counter -15.
`CC(C)=CCOc1c2ccoc2c(OCC=C(C)C)c2oc(=O)ccc12` gave TAAR1 antagonist 23, OX1R antag-1 54*, OX1R antag-2 13, TAAR1 ag -2, CHO parental Ca -4, OX1R Fluo8 conf 5 and CHO Ca counter 53*.
CC1CCC(C(C)C)C(OCC(O)CNC(C)c2ccccc2)C1 (stereo unspecified) was read as TAAR1 antagonist -7, OX1R antag-1 -23, OX1R antag-2 10, TAAR1 ag 37, GPR7 antag 11 and CHO parental Ca -27.
CCc1ccc(NC(=O)[C@@H](NC(=O)[C@@H]2Cc3ccccc3CN2)C(C)CC)cc1 (stereo partly specified) was read as TAAR1 antagonist 13, OX1R antag-1 77*, OX1R antag-2 0, TAAR1 ag -1, GPR7 antag -2, CHO parental Ca -9, OX1R Fluo8 conf -12 and CHO Ca counter -14.
Screening Cc1noc(C)c1COc1ccc(C(=O)OCC(=O)N2c3ccccc3NC(=O)C2(C)C)cc1 returned TAAR1 antagonist 67*, OX1R antag-1 29, OX1R antag-2 16, TAAR1 ag 31, GPR7 antag 0, CHO parental Ca -13, OX1R Fluo8 conf 47* and CHO Ca counter 5.
`COc1ccc(NC(=O)C[C@H]2C(=O)N(c3ccc(OC)cc3)C[C@@H]2CSC)cc1` gave TAAR1 antagonist 8 and TAAR1 ag 1.
